From PubChem BioAssay
ARFGAP1 inhibitor: inhibitors of rat ARFGAP1 GAP activity, primary screen, biochemical, fluorescence polarization, GDP tracer. Arfgap1-stimulated ARF1 GTP hydrolysis, GDP FP detection. inhibition, % at 16.5 µM. 360,000 tested, 0.26% active. AID 651572, 2012;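 active = inhibition above a per-plate limit, mean inhibition of low control wells plus 3 SD, cut at about 25% in these data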;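 note: 0% = DMSO wells with enzyme and 100% = wells lacking Arfgap1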
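Material: rat Arfgap1 catalytic domain, aa 1-136; also added: human ARF1(Δ1-17)-GTP substrate; compound dosing: one concentration, 16.5 µM, DMSO 1.26%; incubation: GTP hydrolysis reaction 2 h at 25 °C; measured by: Tracer-displacement fluorescence polarization with EDTA stop, 620/688 nm; evaluation: % inhibition from polarization; repeats: one replicate per compound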
Calb FLC: C. albicans growth inhibition with fluconazole, primary screen, CaCi-2 strain, Alamar Blue fluorescence; C. albicans CaCi-2 + fluconazole, 48 h; growth inhibition, % (test concentration not listed); AID 1979, 2009; 300,000 tested, 0.57% active;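 active = growth inhibition above about 58% in most replicates, limit read from the data, passing the limit was not always enough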;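 note: all wells also contain fluconazole at 8 µg/ml as a sub-toxic cotreatment; 0% = median of DMSO wells and 100% = median of geldanamycin control wells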
IMP-1 inh: IMP-1 metallo-beta-lactamase inhibitors, primary screen, biochemical, epi-absorbance readout, Pseudomonas aeruginosa enzyme; purified IMP-1, nitrocefin hydrolysis, epi-absorbance fluorescence; inhibition, % at 5.6 µM; 290,000 tested, 0.45% active;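 active = inhibition above the mean plus 3 SD of all compounds in the same screening run, cut at about 4.5% in these data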;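 note: 0% = IMP-1 with DMSO and 100% = DMSO wells lacking enzyme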
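System: Purified IMP-1 | Read-out basis: Percent enzyme inhibition | Controls: IMP-1 with DMSO as 0%, enzyme-free DMSO as 100% | Replicates: One well per compound | Doses: 5.6 µM nominal single concentration | Detection: Epi-absorbance fluorescence, 480 nm excitation, 530 nm emission | Incubation: 25 °C, 15 min preincubation, 25 min reaction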
PHOSPHO1 block: PubChem AID 1565 | recombinant PHOSPHO1, absorbance phosphatase assay | inhibition, % at 13.3 µM | 290,000 tested, 1.1% active; in the data active = inhibition above about 60%
ASAP1 GAP inh: inhibitors of human ASAP1 ArfGAP activity, primary screen, biochemical, fluorescence polarization. inhibition, % at 16.5 µM. Arf-GAP with SH3 domain, ANK repeat and PH domain-containing protein 1 (Homo sapiens), …. ASAP1-stimulated ARF1 GTP hydrolysis, GDP FP detection. 360,000 tested, 0.19% active. AID 624377, 2012; in the data active = inhibition above about 25%;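 note: 0% = vehicle with enzyme and substrate and 100% = no enzyme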
Target sequence (Q9ULH1 325-724 limits assumed): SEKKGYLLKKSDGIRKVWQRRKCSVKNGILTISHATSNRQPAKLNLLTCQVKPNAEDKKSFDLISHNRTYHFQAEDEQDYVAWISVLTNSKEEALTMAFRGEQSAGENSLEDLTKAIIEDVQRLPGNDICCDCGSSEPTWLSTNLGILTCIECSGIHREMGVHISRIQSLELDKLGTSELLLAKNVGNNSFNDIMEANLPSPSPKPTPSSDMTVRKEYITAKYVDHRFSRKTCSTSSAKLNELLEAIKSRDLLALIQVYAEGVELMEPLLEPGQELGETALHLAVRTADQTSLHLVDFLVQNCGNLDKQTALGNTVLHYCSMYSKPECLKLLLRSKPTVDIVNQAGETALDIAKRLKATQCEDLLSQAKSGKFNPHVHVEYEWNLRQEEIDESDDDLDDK
VIM-2 inh: VIM-2 metallo-beta-lactamase inhibitors, primary screen, biochemical, epi-absorbance readout, Pseudomonas aeruginosa enzyme; inhibition, % at 5.6 µM; AID 1527, 2009; 290,000 tested, 0.89% active; purified VIM-2, nitrocefin hydrolysis, epi-absorbance fluorescence;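 active = inhibition above the mean of all tested compounds plus 3 SD, cutoff set per screening run, cut at about 7.5% in these data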;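 note: red hydrolysis product quenches plate fluorescence so inhibitors raise well fluorescence; 0% = enzyme with DMSO and 100% = DMSO without enzyme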
Numbers without * were called inactive; u = inconclusive; x = no result given. Shown are actives, neighbours in structure and some others; about 2.6% of the full set was active somewhere.

SMILES	ARFGAP1 inhibitor	Calb FLC	IMP-1 inh	PHOSPHO1 block	ASAP1 GAP inh	VIM-2 inh
O=C(NC1CCCCC1)C(c1ccc(C(F)(F)F)cc1)n1c(=O)c(-c2cc3ccccc3[nH]2)nc2ccccc21 (stereo unspecified)	20	x	x	x	10	x
CCOC(=O)c1c(C)[nH]c(C)c1S(=O)(=O)NC(CC)CN1CCOCC1 (stereo unspecified)	-11	-1	-4	65*	-3	-5
O=[N+]([O-])c1cc2c(c(CSc3nnc(Nc4ccccc4)s3)c1)OCOC2	-5	3	1	100*	-6	1
CN(C)CC(O)COc1cc2ccccc2cc1C(=O)N1CCCCC1 (stereo unspecified)	14	103*	-2	-4	4	0
COC(=O)c1ccc2nc(-c3ccc(C)cc3)c(CC(C)(C)C)n2c1	1	x	x	x	7	x
CN(C(=O)[C@H]1O[C@@H](n2cnc3c(=O)[nH]c(N)nc32)[C@H](O)[C@@H]1O)C1CCCCC1	10	x	x	x	-3	x
COc1ccc(CCC(=O)N2CC(C)OC(C)C2)cc1 (stereo unspecified)	5	89*	-1	-8	-2	-3
CCOc1ccc(/C=C2\SC(=S)N(C(C(=O)O)c3ccccc3)C2=O)cc1OC (stereo unspecified)	2	9	-2	24	-3	-1
COc1ccc(CNC(=O)[C@@H](Cc2ccccc2)NC(=O)[C@H]2O[C@@H](n3cnc4c(=O)[nH]c(N)nc43)[C@H](O)[C@@H]2O)cc1	-5	x	x	x	-4	x
O=C(Cc1cccs1)NNC(=O)C12CC3CC(CC(C3)C1)C2	-5	-33	-2	61*	-12	-4
CCN(CC)C(=O)NC1CCCCCCC1	5	-38	0	60*	6	-1
O=C(O)CN1C(=O)c2cccc(Oc3ccc(Cl)cc3)c2C1=O	1	16	12*	34	-6	0
CCOc1cc(CNCC(O)c2ccccc2)cc(Cl)c1OC (stereo unspecified)	-7	u	-4	62*	-4	-2
CCC1CCCCN1CC(O)Cn1c2ccccc2n2c(=O)cc(C)c(C#N)c12 (stereo unspecified)	3	-11	0	-12	8	3
COc1cc(C(O)c2nc(-c3cccc(C(F)(F)F)c3)cs2)ccc1F (stereo unspecified)	9	x	x	x	12	x
COc1ccccc1-c1n[nH]c(=S)n1-c1ccccc1	-3	10	-3	89*	-1	8.9*
Cc1cc2oc(=O)cc(CN3CCCc4ccccc43)c2cc1C	11	-6	-2	74*	-1	-2
O=C(O)CC/C(=C\c1ccccc1[N+](=O)[O-])c1nc2ccccc2s1	7	56	-2	1	3	8.8*
CCOC(=O)C1=CCN(S(=O)(=O)c2ccc(F)cc2)C1c1ccc(Cl)cc1 (stereo unspecified)	3	x	x	x	9	x
O=C(NNc1ccccc1)C(=O)NNS(=O)(=O)c1ccc(CCCl)cc1	-9	86*	-1	15	6	-4
C[C@@H]1CN(C(=O)OC(C)(C)C)CCN1c1ccc(N2CCS(=O)(=O)CC2)c(C#N)c1	6	x	x	x	10	x
COC(=O)CCN(Cc1cccc(OC)c1OC)S(=O)(=O)c1ccccc1Br	-2	x	x	x	-1	x
COc1ccc(C(C)=O)cc1CC(=O)NCCCn1ccnc1	-1	6	4.8*	27	-2	-2
COC(=O)c1ccc2nc(-c3ccc(Cl)cc3)c(Cc3ccccc3)n2c1	0	x	x	x	-13	x
CC1CC(C)CN(C(=O)COC(=O)c2cc3ccccc3oc2=O)C1 (stereo unspecified)	1	x	x	x	-2	x
Cc1ccc(CC(=O)Nc2ncc([N+](=O)[O-])s2)cc1	10	82*	-1	32	22	0
COc1cc(/C=N/NC(=O)C(=O)NCc2ccco2)cc(Br)c1O	-1	14	0	85*	-1	-5
COc1ccc(OC)c(/C=C2\SC(=S)N(C(C(=O)O)c3ccccc3)C2=O)c1 (stereo unspecified)	-9	6	4.8*	45	-3	4
CCOc1ccc(NC(=O)CNC(=O)c2nn(-c3ccc(OC)c(OC)c3)c(=O)c3ccccc23)cc1	14	7	-1	36	5	-1
CCCc1cc(=O)n2[nH]cnc2n1	-10	-12	-4	61*	7	0
